Source: ChEMBL document CHEMBL4680103, “In Vitro and in Vivo Anti-Trypanosoma cruzi Activity of New Arylamine Mannich Base-Type Derivatives” (J Med Chem, 2016)
Active and inactive are the calls of the source. The rule behind the calls is not given here.

Columns and labels:
[1] = tested on: Trypanosoma cruzi; test: Antitrypanosomal activity against Trypanosoma cruzi Arequipa amastigote forms infected in African green monkey Vero cells incubated for 72 hrs by Giemsa staining based micrscopy; type: functional, organism-based
Procedure, shortened: (§1)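 Vero cells (RPMI, 10% inactivated FBS, 37 °C, 5% CO2) were seeded at 1×10^4/well on coverslips and cultured 2 days. They were infected 24 h with metacyclic forms at 10:1. After washing off free parasites, drugs were added at 0.1–100 µM for 72 h. Slides were methanol-fixed and Giemsa-stained; amastigotes were counted in 200 host cells versus untreated. IC50 was calculated.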

[2] = tested on: Trypanosoma cruzi; test: Antitrypanosomal activity against Trypanosoma cruzi SN3 amastigote forms infected in African green monkey Vero cells incubated for 72 hrs by Giemsa staining based micrscopy; type: functional, organism-based; procedure, shortened: as §1
[3] = tested on: Trypanosoma cruzi; test: Antitrypanosomal activity against Trypanosoma cruzi SN3 trypomastigote froms infected in mouse blood incubated for 24 hrs by Neubauer chamber based assay; type: functional, organism-based
Procedure, shortened: (§2)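 Mouse blood taken at peak parasitemia (day 7) was diluted with uninfected blood to 4×10^6 trypomastigotes/mL, then 1:2 in RPMI 1640. Drugs from DMSO stocks were added at 1, 10, 25, 50 and 100 µM and incubated 24 h at 4–8 °C. Parasites were counted in a Neubauer chamber in triplicate. IC50 was calculated versus control.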

[4] = tested on: Trypanosoma cruzi; test: Antitrypanosomal activity against Trypanosoma cruzi Arequipa epimastigote forms incubated for 72 hrs by hemocytometry; type: functional, organism-based
Procedure, shortened: (§3)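 Epimastigotes grown in MTL medium with 10% inactivated FBS at 28 °C. Compounds were dissolved in DMSO (0.01% v/v) and added at 0.1–100 µM for 72 h. Parasites were counted in a Neubauer chamber. IC50 (50% growth inhibition) was derived by linear regression of Kc values. Values are averages of four determinations.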

[5] = tested on: Trypanosoma cruzi; test: Antitrypanosomal activity against Trypanosoma cruzi Tulahuen trypomastigote froms infected in mouse blood incubated for 24 hrs by Neubauer chamber based assay; type: functional, organism-based; procedure, shortened: as §2
[6] = tested on: Trypanosoma cruzi; test: Antitrypanosomal activity against Trypanosoma cruzi SN3 epimastigote forms incubated for 72 hrs by hemocytometry; type: functional, organism-based; settings: SN3, 72 h; procedure, shortened: as §3
[7] = tested on: Vero; test: Cytotoxicity in African green monkey Vero cells incubated for 72 hrs; type: cell-based; settings: Chlorocebus sabaeus
[8] = tested on: Trypanosoma cruzi; test: Antitrypanosomal activity against Trypanosoma cruzi Arequipa trypomastigote froms infected in mouse blood incubated for 24 hrs by Neubauer chamber based assay; type: functional, organism-based; procedure, shortened: as §2
[9] = tested on: Trypanosoma cruzi; test: Antitrypanosomal activity against Trypanosoma cruzi Tulahuen epimastigote forms incubated for 72 hrs by hemocytometry; type: functional, organism-based; procedure, shortened: as §3
[10] = tested on: Trypanosoma cruzi; test: Antitrypanosomal activity against Trypanosoma cruzi Tulahuen amastigote forms infected in African green monkey Vero cells incubated for 72 hrs by Giemsa staining based micrscopy; type: functional, organism-based; procedure, shortened: as §1
[11] = tested on: Trypanosoma cruzi; test: Antitrypanosomal activity against Trypanosoma cruzi infected in African green monkey Vero cells assessed as reduction in number of trypomastigotes measured up to 10 days by Giemsa staining based hemocytometry; type: functional; settings: time day <=10
Procedure, shortened: (§4)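 Vero cells infected with metacyclic forms (10:1) were exposed to one concentration per compound immediately after infection for 12 h at 37 °C, 5% CO2. After washing, cultures were kept 10 days with fresh medium every 48 h. Every 48 h, % infected cells and amastigotes per infected cell (200 Giemsa-stained cells) and medium trypomastigotes (Neubauer) were scored. Means of three experiments.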

[12] = tested on: Trypanosoma cruzi; test: Antitrypanosomal activity against Trypanosoma cruzi infected in African green monkey Vero cells assessed as reduction in number of amastigotes per infected cell measured up to 10 days by Giemsa staining based hemocytometry; type: functional; settings: time day <=10; procedure, shortened: as §4
[13] = tested on: Trypanosoma cruzi; test: Antitrypanosomal activity against Trypanosoma cruzi Arequipa trypomastigotes infected in BALB/c mouse assessed as reduction in mouse mortality measured during acute phase (days 0 to 40 post infection) at 50 to 100 mg/kg, po dosed on alternating days (7 to 15 days post infection); type: functional, organism-based; settings: dose 50-100 mg/kg
[14] = tested on: Trypanosoma cruzi; test: Antitrypanosomal activity against Trypanosoma cruzi Arequipa trypomastigotes infected in BALB/c mouse assessed as reduction in parasitemia measured during acute phase (days 0 to 40 post infection) at 50 to 100 mg/kg, po dosed on alternating days (7 to 15 days post infection); type: functional, organism-based; settings: dose 50-100 mg/kg
Procedure, shortened: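 Female BALB/c mice (8–10 weeks, 25–30 g; groups of six) were infected i.p. with 5×10^5 Arequipa blood trypomastigotes. Dosing was oral, 50 or 100 mg/kg/day, on 5 alternating days (days 7–15 pi), alongside untreated and reference-drug groups. Parasitemia was counted in 5 µL mandibular-vein blood by Neubauer chamber through day 40 pi. Data are means ± SD of six mice.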

[15] = tested on: Trypanosoma cruzi; test: Antitrypanosomal activity against Trypanosoma cruzi infected in African green monkey Vero cells assessed as reduction in infection rate measured up to 10 days by Giemsa staining based hemocytometry; type: functional; settings: time day <=10; procedure, shortened: as §4
[16] = tested on: Trypanosoma cruzi; test: Antitrypanosomal activity against Trypanosoma cruzi Arequipa trypomastigotes infected in BALB/c mouse assessed as reduction in splenomegaly by measuring weight percent of spleens […] at 100 mg/kg, po dosed on alternating days (7 to 15 days post infection) by PCR analysis (reference value: 1.603%); type: functional

SMILES | IC50 [1] [µM] | IC50 [2] [µM] | IC50 [3] [µM] | IC50 [4] [µM] | IC50 [5] [µM] | IC50 [6] [µM] | IC50 [8] [µM] | IC50 [9] [µM] | IC50 [10] [µM] | IC50 [7] [µM] | inhibition (INH) [11] [%] | inhibition (INH) [12] [%] | Activity [13] | Activity [14] | inhibition (INH) [15] [%] | Spleen weight percent [16] [%]
O=C(CCN1CCN(c2ccc([N+](=O)[O-])cc2)CC1)c1csc2ccc(F)cc12 | 19.8 | 16.3 | 4.1 | 36.6 | 52.4 | 39.4 | 43.3 | 48.1 | 8.8 | 554 |  |  |  |  |  | 
O=C(CCN1CCN(Cc2cccc(F)c2)CC1)c1csc2ccccc12 | 22.6 | 32 | 86.3 | 86.7 | 27.3 | 53.9 | 39.5 | 28.9 | 20 | 70.8 |  |  |  |  |  | 
O=C(CCN1CCN(c2ccc(C(F)(F)F)cc2)CC1)c1csc2ccccc12 | 19.3 | 21.4 | 43.2 | 21.9 | 6.6 | 40.6 | 32.3 | 48.2 | 8.1 | 237 |  |  |  |  |  | 
O=C(Cn1ccnc1[N+](=O)[O-])NCc1ccccc1 [BENZNIDAZOLE] | 23.7 |  | 6.2 |  | 12.8 |  | 12.6 |  | 21.7 |  | 20 | 30 | Active | Active | 22 | 0.837
O=C(CCN1CCN(Cc2ccccc2)CC1)c1csc2ccccc12 | 31.7 | 18.7 | 20.8 | 29.7 | 32.3 | 42.5 | 43.3 | 30.1 | 21.7 | 130 |  |  |  |  |  | 
O=C(CCN1CCN(c2ccc(Cl)cc2)CC1)c1csc2ccccc12 | 25.3 | 26.3 | 43.2 | 30.6 | 12.8 | 23.6 | 31.4 | 42.3 | 10.1 | 157 |  |  |  |  |  | 
O=C(CCN1CCN(c2ccc(F)cc2)CC1)c1ccc2c(c1)OCO2 | 22.4 | 14.8 | 63.4 | 97 | 56.3 | 17.6 | 34.6 | 200 | 22.3 | 323 |  |  |  |  |  | 
O=C(CCN1CCN(c2ccc(C(F)(F)F)cc2)CC1)c1ccc2c(c1)OCO2 | 27.9 | 13 | 14.2 | 50.6 | 23.7 | 17.8 | 21.8 | 21.8 | 17.6 | 48.7 |  |  |  |  |  | 
O=C(CCN1CCN(c2ccc(F)cc2)CC1)c1ccc2ccccc2c1 | 23.9 | 12.4 | 10.7 | 49 | 25.5 | 24.1 | 24.6 | 27.6 | 20.3 | 103 |  |  |  |  |  | 

Now those with a lower IC50 [1], led by results:

IC50 [1] [µM] | IC50 [2] [µM] | IC50 [3] [µM] | IC50 [4] [µM] | IC50 [5] [µM] | IC50 [6] [µM] | IC50 [8] [µM] | IC50 [9] [µM] | IC50 [10] [µM] | SMILES | IC50 [7] [µM] | inhibition (INH) [11] [%] | inhibition (INH) [12] [%] | Activity [13] | Activity [14] | inhibition (INH) [15] [%] | Spleen weight percent [16] [%]
13.2 | 17.6 | 19.6 | 28.5 | 21.8 | 30.1 | 9.6 | 9.6 | 14.8 | O=C(CCN1CCN(c2ccc(Cl)cc2)CC1)c1csc2ccc(F)cc12 | 246 |  |  |  |  |  | 
1.7 | 6.2 | 16.8 | 2.5 | 29.3 | 12.6 | 46.3 | 69.1 | 11.2 | O=C(CCN1CCN(c2ccc(Cl)cc2)CC1)c1ccc2c(c1)OCO2 | 0.3 |  |  |  |  |  | 
0.8 | 24.2 | 37.5 | 2.5 | 2.3 | 21.2 | 0.7 | 4.7 | 2 | COc1cc(Cl)ccc1N1CCN(CCC(=O)c2cc(C)sc2C)CC1 | 138 |  |  |  |  |  | 
2.6 | 8.3 | 36.5 | 1.23 | 6.6 | 15.3 | 8.3 | 4.2 | 20.5 | O=C(CCN1CCN(c2ccc(C(F)(F)F)cc2)CC1)c1ccc2ccccc2c1 | 30.1 |  |  |  |  |  | 
5.4 | 20.3 | 26.4 | 3.4 | 6.9 | 27.7 | 3.9 | 6.9 | 8.6 | O=C(CCN1CCN(c2ccc([N+](=O)[O-])cc2)CC1)c1ccc2ccccc2c1 | 74.3 |  |  |  |  |  | 
1.2 | 11.4 | 50.9 | 1.4 | 0.08 | 18.8 | 0.58 | 15.6 | 11.6 | O=C(CCN1CCN(c2ccc([N+](=O)[O-])cc2)CC1)c1ccc2c(c1)OCO2 | 276 |  |  |  |  |  | 
10 | 16.3 | 21.8 | 14.1 | 22.3 | 24.1 | 46.9 | 28 | 7.7 | O=C(CCN1CCN(c2ccc(Cl)cc2)CC1)c1ccsc1 | 65.8 |  |  |  |  |  | 
